Bioassay records: PubChem, Sanford-Burnham Center for Chemical Genomics
Only some compounds are listed: those with a hit (about 1.6% of all), similar ones and a draw of the others.
TRAIL sens C8: caspase-8 TRAIL sensitization | hit rate 1% among 360,000 | inhibition (viability loss, TRAIL sensitization), % at 10 µM | NB7+C8 cells + TRAIL, ATPlite viability luminescence | AID 624354;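 active = compounds causing at least 50% loss of cell viability in the single-dose screen, relative to plate controls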
PPC-1+TRAIL kill: compounds killing PPC-1 cancer cells with TRAIL present (potentiator screen, no TRAIL-free arm). PPC-1 cells + TRAIL, ATPLite viability luminescence. cell killing (% activity), % at 4 µM or 5 µM. hit rate 0.41% among 220,000. AID 1443;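 active = cell killing above 50% in the first pass at 4 µM, then a duplicate retest at 5 µM averaging 50% or more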;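 note: plate controls were cells with TRAIL plus DMSO for no effect and medium-only wells lacking cells for full effect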
FLuc stim CS: affects firefly luciferase, flagging false hits in luciferase stimulation screens | ATPlite luciferase biochemical, luminescence, 10 min; 0 = ATP-free wells, 1 = DMSO control | activation factor at 10 µM | AID 1027 | 200,000 tested, under 10 active | P08659;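 active = luciferase activation factor, scaled between plate controls, of at least 2 with compound at 10 µM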
Target sequence (P08659 whole entry, looked up): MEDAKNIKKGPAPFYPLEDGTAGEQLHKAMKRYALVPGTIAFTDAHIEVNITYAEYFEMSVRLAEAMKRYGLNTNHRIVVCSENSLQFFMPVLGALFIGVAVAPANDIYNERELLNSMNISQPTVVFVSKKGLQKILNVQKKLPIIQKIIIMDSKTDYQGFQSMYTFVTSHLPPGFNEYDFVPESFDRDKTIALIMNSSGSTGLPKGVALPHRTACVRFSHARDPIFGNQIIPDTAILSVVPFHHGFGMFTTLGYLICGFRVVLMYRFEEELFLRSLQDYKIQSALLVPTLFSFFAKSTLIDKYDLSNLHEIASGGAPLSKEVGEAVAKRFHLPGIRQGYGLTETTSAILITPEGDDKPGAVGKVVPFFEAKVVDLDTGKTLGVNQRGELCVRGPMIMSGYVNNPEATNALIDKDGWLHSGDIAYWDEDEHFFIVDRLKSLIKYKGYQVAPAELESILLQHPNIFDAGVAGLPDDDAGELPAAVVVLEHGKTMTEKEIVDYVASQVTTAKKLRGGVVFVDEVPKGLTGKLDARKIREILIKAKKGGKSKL
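System: luciferase plus luciferin reagent, cell-free; medium: PBS as buffer for the ATP substrate; dosing: test compounds dosed from 2 mM stocks in 100% DMSO; timing: 10 min post-reagent at room temperature; measured by: luminescence measurement of luciferase light output; evaluation: luciferase activation, seen as luminescence increase over controls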
FLuc inh counter: Photinus pyralis luciferase inhibition counter-screen. P08659. hit rate 1.5% among 200,000. ATPLite firefly luciferase biochemical luminescence, 10 min. inhibition, % at 10 µM;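 active = inhibition above about 50% when tested at 10 µM, limit read from the data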
PPC-1 tox: kills PPC-1 cells. shares compounds with PPC-1+TRAIL kill. PPC-1 viability, ATPlite luminescence, overnight. cytotoxicity, % at 5 µM. hit rate 50% among 1,200. AID 1447;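 active = reconfirmed compounds whose average cytotoxicity reaches 50% or more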;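 note: 0% = DMSO-treated cells and 100% = wells holding medium but no cells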
Starred values were filed as active, the others as inactive; . = no result given.

SMILES	TRAIL sens C8	PPC-1+TRAIL kill	FLuc stim CS	FLuc inh counter	PPC-1 tox
CCC(=O)N(C)C[C@H]1Oc2ncc(C#Cc3ccncc3)cc2C(=O)N([C@@H](C)CO)C[C@@H]1C	1	.	.	.	.
O=Nc1c2cc(-c3ccccc3)[nH]nc-2c2ccccc12	72*	74*	0.1	87*	75*
O=C(Nc1ccccn1)c1ccc2ccccc2n1	55*	38	0.2	84*	52*
CCC(=O)Nc1sccc1C(=O)OC	8	-4	1	0	-1
CCOc1cc(C(=O)CCC(=O)OCC(=O)Nc2ccc(F)cc2)ccc1O	-20	.	.	.	.
O=C(CSc1nnc(NC(=O)c2ccccc2Cl)s1)NC1CC1	19	.	.	.	.
Cc1cc(C)cc(C(=O)Nc2nnc(SCC(=O)N3CCCc4ccccc43)s2)c1	8	18	1	1	.
Cc1ccc(-c2nc(N/N=C/c3cccnc3)c3ccccc3n2)cc1	91*	91*	0	97*	85*
Cc1ccc(/C=C/C(=O)C2C(=O)c3ccccc3C2=O)cc1	85*	95*	0	97*	94*
CCC(=O)Nc1cc2nn(-c3ccc(OC)cc3)nc2cc1C	59*	58*	0.3	69*	49
O=C(COc1ccc(CO)cc1Cl)Nc1ccc(F)cc1	54*	45	0.3	72*	46
CC1CCCC/C1=N\NS(=O)(=O)c1ccc(Br)cc1 (centres undefined)	0	-4	1.1	-7	11
C/C(=C\c1ccco1)CN1CCN(Cc2ccc(C)o2)C(CCO)C1 (centres undefined)	5	-10	1	-3	.
COc1cccc(NC(=O)Nc2nccc(C)n2)c1	67*	56*	0.2	82*	62*
COc1ccc(NC(=O)O/N=C/c2c(C)nn(C(C)(C)C)c2C)cc1	27	72*	.	.	74*
COc1ccc(Br)cc1S(=O)(=O)N(CC(=O)N1CCN(C)CC1)c1ccccc1	-2	.	.	.	.
Cc1c(NC(=O)c2cc(-n3cnnc3)ccc2Cl)cccc1-c1nc2ccccc2s1	78*	61*	0.2	79*	58*
C/C(=N\NC(=O)c1ccccc1O)c1cccs1	70*	58*	0.1	92*	54*
CC[n+]1c(/C=C2\Sc3ccccc3N2C)ccc2cccc(C)c21	25	36	1	2	26
CCOc1ccc(S(=O)(=O)N2CCOCC2)cc1NC(=O)CN1C(=O)NC(C)(c2ccccc2)C1=O (centres undefined)	3	.	.	.	.
COc1ccc(CNc2nc3ccc(C)cc3s2)c(OC)c1OC	-3	.	.	.	.
Clc1ccc(CSc2ccc(-c3ccco3)nn2)cc1	9	8	0.8	18	.
Cc1cccc(/N=C/c2c(O)cc(C)oc2=O)n1	-18	4	1.1	-6	.
c1cc2c(cc1C1=NNC(=NC3CC3)SC1)OCCO2	92*	89*	0	96*	88*
OC(c1cc(-c2ccc(Cl)cc2)nc2ccccc12)C1CCCCN1 (centres undefined)	33	9	.	.	-6
SMILES	TRAIL sens C8	PPC-1+TRAIL kill	FLuc stim CS	FLuc inh counter	PPC-1 tox
CCCCC1CCC(C(=O)N(CC(C)C)c2c(N)n(CCCC)c(=O)[nH]c2=O)CC1 (centres undefined)	23	.	.	.	.
Cc1cc(C)c(C)c(OCCCN(C)C)c1	1	24	1	0	.
COc1ccc(N=Nc2ccc3ccccc3c2)c(O)c1	47	.	.	.	.
Cc1nnc(NC2=NCCC2)s1	15	16	1.1	-6	8
Cc1cc(Nc2ccc(C)c(C)c2)c2ccccc2n1	6	.	.	.	.
COc1cccc(C(=O)/C=C/Nc2ccc(NC(C)=O)cc2)c1	5	-5	0.7	28	.
COc1ccc(CCNC(=O)CC2SC(N)=NC2=O)cc1OC (centres undefined)	-4	0	1.1	-6	.
Cc1cc2ccccc2n2c(SCC(=O)NCC3CCCO3)nnc12 (centres undefined)	.	18	1	-3	.
Cc1nc2sccc2c(=O)n1N	0	32	1	-2	.
O=C(CCCSc1nnnn1-c1ccccc1)c1ccc(F)cc1	.	-2	1	-1	.
CCCCCC(=O)N1C[C@H](n2cc(COC(=O)c3ccccc3)nn2)[C@@H](O)C[C@@H]1c1ccc(OC)cc1	21	.	.	.	.
Cc1ccc2nc(-c3ccc(NC(=O)C4CCCO4)cc3)[nH]c2c1 (centres undefined)	57*	65*	0.2	82*	64*
O=C(/C=C/c1ccco1)Nc1cccnc1	15	10	0.7	33	.
CCNC(=O)CN(c1ccccc1)S(=O)(=O)c1ccc(Cl)cc1	-4	-4	1.1	-7	1
CC(=O)Nc1sc2c(c1-c1nc3ccccc3s1)CCN(C(C)C)C2	54*	37	1	-3	27
CC(=O)c1c(C)[nH]c(C(=O)Nc2nc(C)cs2)c1C	73*	66*	0.1	90*	65*
COc1ccc(OC)c(C(=O)/C=C/c2ccccc2C(F)(F)F)c1	23	-5	1	-1	-2
O=C(COC(=O)c1ccc2c(c1)C(=O)N(c1cccc3ncccc13)C2=O)c1ccc(Cl)cc1	8	12	1	-2	.
CC(=O)c1c(C)[nH]c(C(=O)Nc2ccc(C)cn2)c1C	73*	69*	0.1	88*	66*
CC(C)(C)c1ccc(NC(=O)Nc2ccc(OCC(=O)N3CCOCC3)cc2)cc1	78*	63*	0.1	92*	63*
Cc1ccc2sc(NC(=O)CSc3nc(C)cc(C)c3C#N)nc2c1	70*	65*	0.9	13	62*
Fc1ccccc1NC(=S)Nc1cccc2cnccc12	3	-16	1.1	-6	-27
CN(c1ccccc1)S(=O)(=O)c1cccc(NC(=O)c2ccc(Cl)c([N+](=O)[O-])c2)c1	21	.	.	.	.
CSc1ccccc1OCc1cc(C(=O)N2CCN3CCCC3C2)no1 (centres undefined)	0	.	.	.	.
COc1cc(/C=N/Nc2nn3cnnc3c3ccccc23)ccc1O	78*	79*	0.1	94*	77*
SMILES	TRAIL sens C8	PPC-1+TRAIL kill	FLuc stim CS	FLuc inh counter	PPC-1 tox
CCCCCCCCN1CC(Cc2cc3ccccc3c3ccccc23)N(c2ccccc2)c2ccccc2C1=O (centres undefined)	1	.	.	.	.
CC(CC(=O)Nc1ccc2c(c1)c(=O)n(C)n2-c1cccs1)c1ccccc1 (centres undefined)	16	.	.	.	.
COc1ccc(/C=N/Nc2cc(N(C)C)nc(N(C)C)n2)cc1	28	2	1	-2	.
CCCn1c(/C=N/Nc2nc3ccccc3[nH]2)nc2ccccc21	26	-2	0.9	10	.
C/C(=N/OCC(=O)Nc1ccc(C)cc1C)c1cccs1	3	-12	1.1	-7	2
O=C(COC(=O)c1cc(=O)[nH]c2ccccc12)NCCc1ccccc1	-4	.	.	.	.
O=C(c1ccc2c3n(nc2c1)-c1ccccc1CO3)N1CCOCC1	51*	45	.	.	49
CC(=O)OC(Cn1nc(C)cc1C)c1ccccc1 (centres undefined)	-1	4	1.1	-6	0
O=C(Nc1nnc(SCC(=O)N2CCOCC2)s1)c1ccccc1Cl	69*	58*	0.2	85*	56*
